This note sets out measurements from ChEMBL document CHEMBL1145096, “Synthesis and cytotoxic activity of two novel 1-dodecylthio-2-decyloxypropyl-3-phosphatidic acid conjugates with gemcitabine and cytosine arabinoside” (J Med Chem, 2003).

pIC50: −log10 of the molar value.

One assay has as its system HL-60. As to the kind of experiment: Inhibitory activity against HL-60 (human, promyelocytic leukemia) cell line. Type of assay: functional, cell-based. The method, boiled down: (§1)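 Cells kept in log phase in RPMI-1640 with 10% FBS and 1% penicillin-streptomycin, humidified 5% CO2/95% air, 37 °C. Viability read by CellTiter 96 aqueous proliferation assay (microplate optical density). Drug-treated optical densities compared with untreated controls; IC50 obtained by nonlinear regression.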

The test system of another assay is HeLa. Description: Inhibitory activity against HeLa (human, epitheloid carcinoma, cervix) cell line. Type of assay: functional, cell-based. The method, boiled down: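 HeLa maintained in log phase in DMEM, 10% FBS, 1% penicillin-streptomycin, humidified 5% CO2 at 37 °C. Growth quantified with CellTiter 96 aqueous assay by microplate optical density. Values expressed relative to untreated controls; IC50 by nonlinear regression.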

The subject of another assay is U373 MG. As to the kind of experiment: Inhibitory activity against U373-MG (human, glioblastoma) cell line. Type of assay: functional, cell-based, U-373MG ATCC. The method, boiled down: (§2)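 Maintained in log phase in MEM with 10% FBS and 1% penicillin-streptomycin at 37 °C in humidified 5% CO2. Cell proliferation read with CellTiter 96 aqueous assay by optical density. Treated versus untreated control; IC50 calculated by nonlinear regression.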

The subject of a further assay is SCC-25. As to the kind of experiment: Inhibitory activity against SCC-25 (human, squamous cell carcinoma, tongue) cell line. Type of assay: functional, cell-based. The method, boiled down:
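SCC-25 cultured in log phase in DMEM with 10% FBS, 400 ng/mL hydrocortisone and 1% penicillin-streptomycin, humidified 5% CO2/95% air, 37 °C. CellTiter 96 aqueous assay, optical density compared with untreated cells; IC50 from nonlinear regression.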

In a further assay the test system is CEM-SS. Description: Inhibitory activity against CEM-SS (human T-4 lymphoblastoid clone) cell line. Type of assay: functional, cell-based. The method, boiled down:
as §1

Another assay relates to BXPC-3. As to the kind of experiment: Inhibitory activity against BxPC3 (human,pancreas,adenocarcinoma) cell line. Type of assay: functional, cell-based. The method, boiled down:
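BxPC3 grown in log phase in RPMI-1640 plus 10% FBS, 10 mM HEPES, 1.5 g/L NaHCO3, sodium pyruvate and 1% penicillin-streptomycin, at 37 °C under 5% CO2. CellTiter 96 aqueous proliferation readout by optical density. Treated wells compared with untreated controls; IC50 from nonlinear regression.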

The test system of the next assay is BG-1 cell line. Description: Inhibitory activity against BG-1 (human, […] adenocarcinoma) cell line. Type of assay: functional, cell-based. The method, boiled down:
as §1

The subject of a further assay is HT-29. As to the kind of experiment: Inhibitory activity against HT-29 (human,colon,adenocarcinoma) cell line. Type of assay: functional, cell-based. The method, boiled down: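 Colon line kept in log phase in McCoy's 5A modified medium with 10% FBS and 1% penicillin-streptomycin, 37 °C, 5% CO2 humidified. Proliferation measured by CellTiter 96 aqueous assay (optical density) against untreated cells; IC50 fitted by nonlinear regression.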

The next assay concerns SK-LU-1. Description: Inhibitory activity against SK-LU-1 (human,lung,adenocarcinoma) cell line. Type of assay: functional, cell-based. The method, boiled down:
as §2

The subject of another assay is MCF7. Description: Inhibitory activity against MCF-7/WT-2'' (human, breast carcinoma) cell line. Type of assay: functional, cell-based. The method, boiled down:
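MCF7/WT-2' grown in log phase in D-MEM/F-12 with 10% FBS, 10 μg/mL insulin and 1% penicillin-streptomycin, 37 °C, 5% CO2. Read-out was CellTiter 96 aqueous proliferation assay (optical density) versus untreated control. IC50 derived by nonlinear regression.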

`Nc1ccn([C@@H]2O[C@H](CO)[C@@H](O)[C@@H]2O)c(=O)n1` [CYTARABINE] showed a pIC50 with HL-60 of 6.12.
As to `Nc1ccn([C@@H]2O[C@H](CO)[C@@H](O)C2(F)F)c(=O)n1` [GEMCITABINE], the pIC50 in the assay with HeLa is 8.10; with U373 MG, 6.89; with SCC-25 it was 7.33; in the assay with CEM-SS, 7.52; with HL-60, 6.48; with BXPC-3, 6.80. Moreover, the negative-log IC50 (pIC50) is 6.17 in the assay on BG-1 cell line, 7.37 with HT-29, 7.26 in the assay on SK-LU-1 and 5.78 in the assay with MCF7.
Regarding `CCCCCCCCCCCCSCC(COP(=O)(O)OC[C@H]1O[C@@H](n2ccc(N)nc2=O)C(F)(F)[C@@H]1O)OCCCCCCCCCC` (some centres not stated), the pIC50 with HeLa was 6.16; in the assay on U373 MG, 6.54; with SCC-25, 6.23; with CEM-SS it was 6.22; with HL-60 it was 5.74; with BXPC-3 it was 5.80. The pIC50 was 5.74 in the assay on BG-1 cell line, 6.12 in the assay on HT-29, 5.95 with SK-LU-1 and 5.76 in the assay on MCF7.
In the case of `CCCCCCCCCCCCSCC(COP(=O)(O)OCC1OC(n2ccc(N)nc2=O)[C@@H](O)C1O)OCCCCCCCCCC` (some centres not stated), the pIC50 with HL-60 is 4.17.

By pIC50 is commonly meant −log10 of the IC50, conventionally taken in molar units. A lower pIC50 goes with a large IC50.
